Measured values taken from ChEMBL document CHEMBL1123052, “Structure-activity relationships for prazosin and WB 4101 analogues as alpha 1-adrenoreceptor antagonists” (J Med Chem, 1985).
Structures can show the parent of a compound that is named as a salt. Values belong to the compound of their own block, whether it stands above or below them.

Assays:
[1] = target: T1, Adrenergic receptor alpha-1 (Rattus norvegicus, UniProt P15823+P23944+P43140); assay: Alpha-1-Adrenoceptor blocking activity as antagonism of (-)-norepinephrine induced contractions of epididymal vas deferens; type: functional, tissue-based
T1 sequence (P15823 whole entry): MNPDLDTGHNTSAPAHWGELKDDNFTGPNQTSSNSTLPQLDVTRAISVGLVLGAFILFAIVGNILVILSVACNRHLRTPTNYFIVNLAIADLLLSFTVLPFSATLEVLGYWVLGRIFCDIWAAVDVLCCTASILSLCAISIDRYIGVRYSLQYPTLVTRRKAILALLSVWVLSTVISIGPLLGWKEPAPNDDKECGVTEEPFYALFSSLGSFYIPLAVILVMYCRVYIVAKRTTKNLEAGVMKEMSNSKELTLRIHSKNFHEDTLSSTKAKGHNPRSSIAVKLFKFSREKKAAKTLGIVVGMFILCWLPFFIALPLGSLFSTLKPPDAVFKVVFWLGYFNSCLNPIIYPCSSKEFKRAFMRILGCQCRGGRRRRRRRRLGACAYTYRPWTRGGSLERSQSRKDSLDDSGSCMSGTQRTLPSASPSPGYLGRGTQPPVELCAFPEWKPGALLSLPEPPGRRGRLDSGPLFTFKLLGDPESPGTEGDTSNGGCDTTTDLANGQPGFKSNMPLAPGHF
T1 sequence (P23944 whole entry): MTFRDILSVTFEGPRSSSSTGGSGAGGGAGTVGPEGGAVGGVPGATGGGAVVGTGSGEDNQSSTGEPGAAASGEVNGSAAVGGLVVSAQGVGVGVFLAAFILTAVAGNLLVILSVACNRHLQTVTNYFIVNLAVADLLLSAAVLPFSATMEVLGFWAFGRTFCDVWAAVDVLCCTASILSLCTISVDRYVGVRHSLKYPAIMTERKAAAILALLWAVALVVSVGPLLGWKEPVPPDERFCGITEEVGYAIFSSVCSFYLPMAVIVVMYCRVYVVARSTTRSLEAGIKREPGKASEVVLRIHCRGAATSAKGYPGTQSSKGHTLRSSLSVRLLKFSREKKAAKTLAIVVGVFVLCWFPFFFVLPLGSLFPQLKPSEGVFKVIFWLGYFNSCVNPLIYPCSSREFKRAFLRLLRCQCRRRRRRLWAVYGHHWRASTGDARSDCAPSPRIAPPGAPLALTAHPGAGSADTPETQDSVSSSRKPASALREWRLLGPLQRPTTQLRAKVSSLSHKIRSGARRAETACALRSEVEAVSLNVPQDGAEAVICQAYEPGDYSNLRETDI
T1 sequence (P43140 whole entry): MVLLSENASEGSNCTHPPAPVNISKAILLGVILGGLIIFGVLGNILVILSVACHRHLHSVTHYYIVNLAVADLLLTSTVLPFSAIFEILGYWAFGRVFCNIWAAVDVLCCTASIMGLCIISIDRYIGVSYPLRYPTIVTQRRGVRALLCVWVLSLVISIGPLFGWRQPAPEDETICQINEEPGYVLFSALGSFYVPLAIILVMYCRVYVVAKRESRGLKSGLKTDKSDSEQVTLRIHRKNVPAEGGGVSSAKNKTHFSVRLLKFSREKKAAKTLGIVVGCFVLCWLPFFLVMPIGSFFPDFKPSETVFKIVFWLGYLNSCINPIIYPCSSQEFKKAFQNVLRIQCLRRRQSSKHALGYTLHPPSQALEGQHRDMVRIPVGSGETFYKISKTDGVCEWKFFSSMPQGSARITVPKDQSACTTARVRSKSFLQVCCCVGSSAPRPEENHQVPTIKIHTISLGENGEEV

Rattus norvegicus = organism: Rattus norvegicus; assay: (§1) Alpha-2-adrenoceptor blocking activity was determined by antagonism of clonidine induced depression of the twitch responses of the field stimulated prostatic portion of the vas deferens and the potency was expressed as pA2.; type: functional; settings: read-out: pA2 (converted)
[2] = Selectivity as the ratio of pA2 value against alpha 1 receptor to that of alpha-2 receptor.
How it was run: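 Ratio computed as the antilog of the α1 pA2 minus the α2 pA2. The α1 pA2 came from rat epididymal vas deferens against norepinephrine, and the α2 pA2 from field-stimulated prostatic vas deferens against clonidine.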

[3] = target: T1, Adrenergic receptor alpha-1; assay: Alpha-1 adrenergic receptor blocking activity was assessed by antagonism of (-)-norepinephrine induced contractions of the epididymal portion of the vas deferens and the potency was expressed as pA2.; type: functional, tissue-based
How it was run: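 Male albino rat (175–200 g) epididymal vas deferens, 14 mm, in Krebs at 37 °C gassed 95% O2–5% CO2, 0.4 g load, with propranolol 1 μM, cocaine 10 μM, deoxycorticosterone acetate 40 μM. ≥1 h equilibration. Cumulative norepinephrine curves: second as control, third after 30 min antagonist. Time-matched untreated tissues. Schild pA2 from EC50 dose ratios, three antagonist concentrations, n≥5 each.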

[4] = target: T2, Adrenergic receptor alpha-2 (Rattus norvegicus, UniProt P22086+P19328+P22909); assay: as §1; type: functional, tissue-based
T2 sequence (P22086 whole entry): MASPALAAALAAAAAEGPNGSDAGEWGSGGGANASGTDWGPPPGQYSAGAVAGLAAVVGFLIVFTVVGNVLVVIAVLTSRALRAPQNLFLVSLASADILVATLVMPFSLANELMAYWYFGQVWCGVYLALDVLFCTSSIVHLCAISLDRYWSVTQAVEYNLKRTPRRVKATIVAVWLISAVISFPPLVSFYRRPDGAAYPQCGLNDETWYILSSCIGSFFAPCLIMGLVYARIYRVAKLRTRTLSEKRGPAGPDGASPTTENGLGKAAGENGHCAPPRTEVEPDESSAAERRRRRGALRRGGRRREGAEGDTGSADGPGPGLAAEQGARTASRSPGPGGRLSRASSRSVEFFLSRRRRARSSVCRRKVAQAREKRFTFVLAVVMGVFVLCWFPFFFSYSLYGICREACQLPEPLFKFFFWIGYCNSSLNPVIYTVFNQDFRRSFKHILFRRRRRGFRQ
T2 sequence (P19328 whole entry): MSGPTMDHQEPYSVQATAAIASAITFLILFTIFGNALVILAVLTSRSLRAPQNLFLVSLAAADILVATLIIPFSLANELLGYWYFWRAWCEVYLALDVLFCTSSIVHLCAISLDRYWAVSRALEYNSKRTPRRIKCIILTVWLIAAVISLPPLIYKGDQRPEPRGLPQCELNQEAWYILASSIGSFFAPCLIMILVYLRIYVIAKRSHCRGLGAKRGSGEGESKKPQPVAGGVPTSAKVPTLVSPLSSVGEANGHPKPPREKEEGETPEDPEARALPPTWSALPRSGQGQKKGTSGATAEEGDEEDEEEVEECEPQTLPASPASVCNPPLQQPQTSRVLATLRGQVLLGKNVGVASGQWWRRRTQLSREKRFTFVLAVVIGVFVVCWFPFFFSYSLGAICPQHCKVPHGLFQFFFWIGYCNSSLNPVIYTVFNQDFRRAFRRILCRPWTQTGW
T2 sequence (P22909 whole entry): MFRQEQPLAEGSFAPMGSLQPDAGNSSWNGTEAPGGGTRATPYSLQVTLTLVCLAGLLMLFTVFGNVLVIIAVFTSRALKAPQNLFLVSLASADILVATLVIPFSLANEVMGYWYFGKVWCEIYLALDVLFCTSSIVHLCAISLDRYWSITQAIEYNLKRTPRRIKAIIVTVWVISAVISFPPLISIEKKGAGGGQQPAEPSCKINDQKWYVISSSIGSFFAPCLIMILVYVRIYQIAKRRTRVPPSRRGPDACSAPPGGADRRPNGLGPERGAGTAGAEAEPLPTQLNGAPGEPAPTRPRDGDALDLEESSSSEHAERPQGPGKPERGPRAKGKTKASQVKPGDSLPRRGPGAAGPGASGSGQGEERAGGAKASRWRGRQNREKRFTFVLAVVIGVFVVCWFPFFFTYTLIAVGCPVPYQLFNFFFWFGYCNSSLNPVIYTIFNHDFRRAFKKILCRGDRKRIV
How it was run: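 Field stimulation 0.1 Hz, 3-ms pulses, 10–35 V. Propranolol, cocaine and deoxycorticosterone present. After 1 h, one tissue was given antagonist for 30 min and the contralateral tissue served as control. Clonidine curves for 50% twitch inhibition gave dose ratios. Three concentrations (two if limited above 30 μM), n≥5; Schild or van Rossum pA2.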

Compound: COc1cc2nc(NCCOc3c(OC)cccc3OC)nc(N)c2cc1OC.Cl
pA2 [1]: 7.88 | Kb (Rattus norvegicus): 1.15 µM | Selectivity ratio [2]: 87

Compound: Cl.O=C(c1ccco1)N1CCN(CC2COc3ccccc3O2)CC1 (stereo unspecified)
Kb (Rattus norvegicus): 0.525 µM | pA2 [3]: 6.05 | Selectivity ratio [2]: 0.59

Compound: COc1cc2nc(N(C)CCOc3c(OC)cccc3OC)nc(N)c2cc1OC.Cl
pA2 [1]: 7.86 | pA2 [4]: 5.91 | Selectivity ratio [2]: 89

Compound: COc1cc2nc(NCCNC(=O)c3ccco3)nc(N)c2cc1OC.Cl
pA2 [1]: 8.81 | Kb (Rattus norvegicus): 6.03 µM | Selectivity ratio [2]: 3890

Compound: COc1cc2nc(N(C)CCN(C)C(=O)c3ccco3)nc(N)c2cc1OC.Cl
pA2 [1]: 7.18 | Kb (Rattus norvegicus): 4.27 µM | Selectivity ratio [2]: 65

Compound: COc1cccc(OC)c1OCCN1CCN(C(=O)c2ccco2)CC1.Cl
pA2 [1]: 6.45 | Kb (Rattus norvegicus): 19.5 µM | Selectivity ratio [2]: 55

Continued, in another order:

pA2 [1]: 7.19 | Selectivity ratio [2]: 22
Compound: Cl.O=C(NCCNCC1COc2ccccc2O1)c1ccco1 (stereo unspecified)
Kb (Rattus norvegicus): 1.41 µM

pA2 [1]: 7.22 | Selectivity ratio [2]: 11
Compound: COc1cc2nc(NCC3COc4ccccc4O3)nc(N)c2cc1OC.Cl (stereo unspecified)
Kb (Rattus norvegicus): 0.676 µM

Selectivity ratio [2]: 347
Compound: COc1cccc(OC)c1OCCNCC1COc2ccccc2O1 (stereo unspecified) [2- (2,6-DIMETHOXYPHENOXYETHYL)AMINOMETHYL-1,4-BENZODIOXANE HYDROCHLORIDE (WB 4101)]
Kb (Rattus norvegicus): 0.513 µM
